Screens (PubChem)
H9c2 TAG inh: triacylglycerol accumulation inhibition. H9c2 cells, Nile Red lipid (TAG) fluorescence; cells loaded with 200 µM oleic acid. inhibition, % at 12.5 µM. 230,000 tested, 0.66% active;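 active = pattern-corrected inhibition of lipid staining of at least 50% with the nuclear-stain viability signal not falling by more than 50%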;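 note: 0% = DMSO wells and 100% = triacsin C control wells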
B2AR ag: activates human beta-2 adrenergic receptor causing internalization; Am2.2-beta2AR cells, FAP receptor internalization, flow cytometry; AID 504454; 340,000 tested, 0.43% active; P07550; response, % (test concentration not listed);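 active = response above a set limit, near 3 SD of response in nonfluorescent compounds, cut at about 42% in these data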
Target sequence (P07550 whole entry, looked up): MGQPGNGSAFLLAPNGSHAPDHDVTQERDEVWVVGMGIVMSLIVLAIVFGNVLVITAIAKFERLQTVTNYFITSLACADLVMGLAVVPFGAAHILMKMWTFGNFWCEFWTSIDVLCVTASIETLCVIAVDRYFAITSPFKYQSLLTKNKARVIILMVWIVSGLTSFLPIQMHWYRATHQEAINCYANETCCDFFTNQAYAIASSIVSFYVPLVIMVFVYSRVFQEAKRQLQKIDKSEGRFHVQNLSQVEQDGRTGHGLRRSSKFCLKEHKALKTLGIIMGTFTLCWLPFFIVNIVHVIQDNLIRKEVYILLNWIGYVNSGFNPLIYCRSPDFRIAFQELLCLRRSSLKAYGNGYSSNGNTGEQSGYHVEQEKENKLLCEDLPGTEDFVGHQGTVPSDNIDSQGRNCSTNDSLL
Arr AP2 block: blocks beta-arrestin peptide binding to AP2 adaptin; AID 504490; 340,000 tested, 0.31% active; inhibition, % at 10 µM; FITC-arrestin peptide / GST-AP2 beads, flow cytometry; AP2 beta2 appendage carries R879A mutation;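 active = inhibition above a set limit, near 3 SD of compounds lacking own fluorescence, cut at about 54% in these data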;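 note: plate controls were DMSO wells for no effect and 5 µM unlabelled arrestin peptide for full effect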
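test system = AP2 appendage R879A on GSH beads | buffer or medium = PBS plus Tween 20 (0.05%) and BSA (0.1%) | incubation = 12 min plus 1 h, RT | detection = bead flow cytometry, FITC channel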
Lipid droplet: modulators of hepatic lipid droplet formation; AML12 mouse hepatocytes, oleate lipid droplets, BODIPY imaging; inhibition, % at 6.5 µM; 240,000 tested, 0.4% active; AID 1656;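 active = lipid droplet intensity inhibited by at least 50%, with more than 500 cells counted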
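Test system: AML12 hepatocytes (mouse); reagent: oleate loading, 100 µM; dosing: one dose, 6.5 µM compound; incubation: overnight exposure; signal: fluorescence imaging, 20x objective, two fields per well; read-out basis: % inhibition of corrected integrated BODIPY droplet signal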
GRK2 aptamer HTS: blocks RNA aptamer binding to human GRK2; AID 488847; inhibition of aptamer binding, % at 10 µM; bead flow cytometry, FAM-aptamer displacement from GRK2; 330,000 tested, 0.59% active;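 active = inhibition of aptamer binding above 40%, roughly 3 SD of noise, on plates passing a quality check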;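 note: median bead fluorescence of bound FAM aptamer so fluorescent compounds give negative values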
NTR1 agonist: NTR1 (human) agonism | P30989 | NTR1-U2OS beta-arrestin-GFP spot imaging, agonist mode | activation, % at 20 µM | 330,000 tested, 0.17% active | AID 493036;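 active = activation at or above 40% of the spot to cytoplasm intensity ratio, with at least 20 cells analyzed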;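 note: 0% = DMSO without peptide and 100% = 100 nM NTR1 peptide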
GRK2 inh confirm: human GRK2 inhibition confirmation, cherry pick 1; aptamer displacement, % at 10 µM; 2,000 tested, 4% active; shares compounds with GRK2 aptamer HTS; bead-bound GRK2, FAM-aptamer displacement, flow cytometry;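 active = aptamer displacement above 40%, near three times the noise of non-fluorescent compounds, on plates passing quality checks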;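 note: negative values mostly reflect intrinsic compound fluorescence rather than true enhancement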
FAM quench CP1: counter-screen for GRK2 aptamer inhibitors: fluorescent aptamer quenchers | shares compounds with GRK2 aptamer HTS | Carboxyfluorescein RNA aptamer on beads, flow cytometry quenching; stronger effect = lower value | fluorescence response (% of DMSO), % at 10 µM | 2,000 tested, under 10 active | AID 504580;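 active = compounds that quench the bead-bound fluorescent RNA probe, cutting fluorescence to under half of the solvent control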;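 note: counterscreen run without GRK2 so only probe quenching by compound is measured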
GRK2 CP2: human GRK2 inhibition confirmation, cherry pick 2; shares compounds with GRK2 aptamer HTS; bead-bound GRK2, FAM-aptamer displacement, flow cytometry; inhibition of aptamer binding, % at 10 µM; 360 tested, under 10 active; AID 504782;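 active = inhibition of aptamer binding above 40%, about triple the noise seen with nonglowing compounds, on plates passing quality control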;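 note: negative values mostly come from compounds that fluoresce themselves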
FAM quench CP2: quenches fluorescent RNA aptamer, GRK2 hit artifact; shares compounds with GRK2 aptamer HTS; carboxyfluorescein RNA aptamer beads, flow cytometry quenching; stronger effect = lower value; fluorescence response vs DMSO, % at 10 µM; 360 tested, under 10 active; AID 588494;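 active = response vs DMSO under 50%, meaning signal dropped by over half, treated as fluorescence quencher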;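 note: labelled aptamer on streptavidin beads without GRK2 as a quench counter-screen; 100% = bead fluorescence of DMSO wells and lower means quenching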
* hit, by the source's call; / = no result given. Shown are actives, neighbours in structure and some others; about 2% of the full set was active somewhere.

SMILES	H9c2 TAG inh	B2AR ag	Arr AP2 block	Lipid droplet	GRK2 aptamer HTS	NTR1 agonist	GRK2 inh confirm	FAM quench CP1	others
O=C(COC(=O)CNC(=O)c1ccc([N+](=O)[O-])o1)Nc1ncc(Cl)cc1Cl	20	6	-7	/	55*	8	-1	99
Cc1ccc(CNC(=O)c2cccc(OCc3c(C)noc3C)c2)cc1	/	0	6	/	1	1	-3	95
COc1ccccc1N1CCN(C2CCCN(C(=O)CCc3ccccn3)C2)CC1 (configuration not stated)	8	-3	10	-17	3	1	/	/
O=[N+]([O-])/C(C(Cl)=C(Cl)Cl)=C(/Sc1ccccc1)N1CCCCC1	3	10	19	-64	1	3	/	/
O=C(NCC(=O)N1CCN(Cc2ccccc2)CC1)c1cc(Cl)cc([N+](=O)[O-])c1	-11	-6	-2	/	0	-2	/	/
CCOC(=O)c1ccc(NC(=O)c2nc[nH]c2C(=O)NC[C@H](C)O)cc1	9	/	/	/	/	/	/	/
COc1cc(C(=S)N2CCOCC2)cc(Br)c1OS(=O)(=O)c1ccccc1	/	-6	5	-11	0	2	/	/
CCN(c1ccccc1)S(=O)(=O)c1ccc(Cl)c(C(=O)N2CCCC2)c1	-20	2	24	/	4	-1	/	/
Cc1nc(-c2nc(CC(=O)NNC(=O)c3ccc(Cl)cc3)cs2)cs1	9	-3	0	5	47*	0	1	107
COc1ccc(/C=N/NC(=O)c2ccco2)cc1OCc1ccccc1	-2	-8	-2	-8	0	-1	/	/
COC(=O)C(NC(=O)c1ccco1)(Nc1nc(C2CC2)cs1)C(F)(F)F (configuration not stated)	32	-99	3	-24	90*	-5	-4	102
COc1ccc(-c2csc(NC(=O)C3CCN(c4ncnc5sc(C)c(C)c45)CC3)n2)cc1OC	43	28	20	/	0	3	/	/
COc1ccc(/C=N/Nc2cc(N3CCOCC3)ncn2)c(OC)c1	/	0	52	17	0	1	/	/
Cc1cc(C)cc(NC(=O)CCCCCN2C(=O)[C@@H]3Cc4ccccc4CN3C2=O)c1	/	8	2	-4	0	1	/	/
COC(=O)C1CC(=O)N(c2ccc(C)cc2)C1 (configuration not stated)	/	5	3	15	94*	-1	1	98
CC1CCC(NC(=O)N(CCCl)N=O)CC1 (configuration not stated)	-2	-7	19	/	26	0	-6	103
COc1cc(OC)cc(-c2c(-c3cccs3)c3cc(-c4cnc(OC)nc4)ccc3n2C)c1	-73	-5	-3	/	68*	0	-7	105
CCN(CCCNC(=O)CNC(=O)c1nn(-c2ccc(OC)c(OC)c2)c(=O)c2ccccc12)c1ccccc1	/	9	26	-22	0	1	/	/
COc1ccc(CCn2c(=O)[nH]c3cc(C(=O)NCCCN4CCOCC4)ccc3c2=O)cc1OC	3	-1	-1	11	3	-1	/	/
O=C(COC(=O)Cc1ccc(Cl)c(Cl)c1)NCc1ccco1	5	-4	-10	/	0	0	-3	101
C=CCN(c1nc(C)c(Br)c(OC)n1)S(=O)(=O)c1ccc(C)cc1	3	-3	-8	-1	2	2	/	/
COc1ccc(CCc2nnc(CCC(=O)NCC3CCCO3)o2)cc1 (configuration not stated)	/	-4	-6	-3	0	1	/	/
COc1ccc(S(=O)(=O)N2CCN(Cc3ccc(Cl)cc3)CC2)cc1	/	-2	2	-15	65*	-1	0	102
O=C(NCC(=O)N(c1cccc(F)c1)C(C(=O)NC1CCCC1)c1ccncc1)c1cccs1 (configuration not stated)	/	-5	-6	-5	1	0	/	/
O=C1CSc2nc3ccccc3n21	/	-2	5	/	1	0	/	/
SMILES	H9c2 TAG inh	B2AR ag	Arr AP2 block	Lipid droplet	GRK2 aptamer HTS	NTR1 agonist	GRK2 inh confirm	FAM quench CP1	others
Cn1c(C(=O)N[C@@H](C(=O)O)c2ccccc2)cc2cc(F)ccc21	/	-3	-10	/	64*	-1	2	99
Nc1c(N(Cc2ccco2)C(=O)COc2ccc(Cl)cc2)c(=O)[nH]c(=O)n1Cc1ccccc1	6	0	39	/	/	/	/	/
Cc1ccc(CS(=O)Cc2ccc(C(=O)NC3CCCCC3)o2)cc1 (configuration not stated)	/	11	6	-1	1	0	/	/
N#Cc1ccc(/C=C/C(=O)c2ccccc2)cc1	/	19	2	4	51*	61*	2	97
CCOC(=O)N1CCN(c2nc3ccccn3c(=O)c2C=O)CC1	/	7	24	-7	3	1	/	/
COc1ccc(C(O)c2nc(-c3cccs3)cs2)cc1 (configuration not stated)	-4	/	/	/	/	/	/	/
Cn1c(=O)c2c(nc(SCC(=O)NCc3ccc4c(c3)OCO4)n2Cc2ccccc2)n(C)c1=O	4	-6	11	5	53*	3	0	100
C=CCn1cccc(C(=O)Nc2ccc(OC)c(OC)c2)c1=O	/	-5	-1	/	48*	-1	0	97
CC(=O)Nc1ccc(NC(=O)CSc2nnc(C)c(=O)n2N)cc1	11	1	4	-6	11	0	/	/
CN(C)c1nc(C(F)(F)F)cc(=O)[nH]1	-11	4	22	1	0	-1	/	/
CC(Oc1cccnc1[N+](=O)[O-])C(=O)N1CCc2ccccc21 (configuration not stated)	-4	8	-5	/	33	0	2	104
Cc1ccc(NC(=O)CCC(=O)N/N=C/c2cc([N+](=O)[O-])ccc2O)cc1	-7	9	15	-3	1	0	/	/
O=C(NCc1ccc(F)cc1)C(c1ccc(Cl)cc1)N(C(=O)c1csnn1)C1CC1 (configuration not stated)	/	0	-34	-21	0	2	/	/
Cc1ccc([N+](=O)[O-])cc1NC(=S)NC(=O)c1cccs1	8	7	15	-6	62*	5	/	/	GRK2 CP2=5;FAM quench CP2=99
O=C(O)c1cccc(-c2ccc(/C=c3/sc4nc5ccccc5n4c3=O)o2)c1	12	15	-10	12	50*	-1	12	97
Cc1ccc(NC(=O)CN(C)C(=O)c2cccc(S(=O)(=O)NCc3ccccc3)c2)cc1	-3	13	22	/	91*	1	-3	110
Cc1ccc(S(=O)(=O)NCCC(=O)NC(C)CCc2ccccc2)cc1 (configuration not stated)	-3	-4	-9	/	0	0	/	/
